Source: PubChem (several laboratories)
Most compounds without a hit are left out; they make up all but 1.9% or so of the library.
procasp7 counter: counter-screen for procaspase-3 activators: activators of human procaspase-7. activation, % at 8.5 µM. P55210. recombinant procaspase-7, Ac-DEVD-pNA absorbance 405 nm; D23A/D198A/D206A triple mutant, cannot self-cleave; scale: DMSO 0, 5 µM enzyme 100. hit rate 0.093% among 330,000;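 active = percent activation above the screen-wide mean plus 3 SD, cut at about 25% in these data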
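Assay system – Uncleavable procaspase-7 mutant enzyme · Quantity – 2 µM procaspase-7 mutant as dispensed · Times – 1 h preincubation, 2 h reaction · Dosing – single nominal 8.5 µM compound dose, 0.8% DMSO final · Buffer or medium – Zinc-free 50 mM HEPES buffer, pH 7.4, with NaCl and Triton X-100 · Detection – Epi-absorbance of released pNA at 405 nm, two timepoints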
IDE cell inh: inhibits human insulin-degrading enzyme in HEK cells. FAbetaB cleavage, fluorescence polarization. inhibition, % at 5.59 µM. P14735. hit rate 0.41% among 320,000;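 active = percent inhibition above the average of all tested compounds plus 3 SD, set per screening campaign, cut at about 16% in these data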;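 also: IDE supplied by intact live HEK cells; FP after avidin binding of uncleaved biotin substrate so inhibition keeps polarization high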
IDE act: activators of human insulin-degrading enzyme in cells; hit rate 0.073% among 340,000; P14735; activation, % at 5.96 µM; HEK cells, FAbeta-B cleavage, fluorescence polarization; 0% vehicle, 100% cell-free pure enzyme wells; AID 493087;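 active = activation above the mean of all tested compounds plus 3 SD, set per screening campaign, cut at about 17% in these data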
proCasp3 act: activates human procaspase-3; P42574; recombinant procaspase-3 D3A, Ac-DEVD-pNA absorbance 405 nm; activation, % at 8.5 µM; hit rate 0.11% among 330,000; AID 463141;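 active = activation above the mean of all tested compounds plus 3 SD, cut at about 21% in these data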
Target sequence (P42574 whole entry D9A/D28A/D175A): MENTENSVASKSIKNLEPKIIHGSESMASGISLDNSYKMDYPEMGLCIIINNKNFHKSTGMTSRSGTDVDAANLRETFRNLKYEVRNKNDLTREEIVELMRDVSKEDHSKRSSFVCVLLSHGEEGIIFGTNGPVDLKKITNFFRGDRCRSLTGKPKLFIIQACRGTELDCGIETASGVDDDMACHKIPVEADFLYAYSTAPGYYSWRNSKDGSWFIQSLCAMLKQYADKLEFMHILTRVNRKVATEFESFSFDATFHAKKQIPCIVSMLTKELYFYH
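Technique: 405 nm absorbance of p-nitroaniline, reads at 0 and 120 min; Test system: Procaspase-3 D3A mutant; Incubation: 1 h enzyme-compound preincubation, then 2 h substrate reaction, 25 °C; Repeats: singlicate, each compound tested once; Benchmarks: low control DMSO wells, high control DMSO plus 5 µM PC-3 D3A.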
PHOSPHO1 block: inhibitors of human PHOSPHO1 phosphatase; Q8TCT1; recombinant PHOSPHO1, absorbance phosphatase assay; inhibition, % at 13.3 µM; hit rate 1.1% among 290,000; AID 1565; in the data active = inhibition above about 60%
Target sequence (Q8TCT1 whole entry, looked up): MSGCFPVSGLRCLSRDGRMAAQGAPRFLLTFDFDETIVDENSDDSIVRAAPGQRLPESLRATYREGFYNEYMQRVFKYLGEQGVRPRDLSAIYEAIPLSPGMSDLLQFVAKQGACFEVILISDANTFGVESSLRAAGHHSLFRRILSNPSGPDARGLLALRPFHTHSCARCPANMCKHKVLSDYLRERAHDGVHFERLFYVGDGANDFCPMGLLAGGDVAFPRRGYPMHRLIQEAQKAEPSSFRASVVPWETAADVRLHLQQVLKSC
UBC13 polyUb: human UBC13 polyubiquitination inhibition. P61088. UBC13 polyubiquitin chain formation, TR-FRET. inhibition, % at 20 µM. hit rate 0.47% among 330,000. AID 485273; in the data active = inhibition above about 45%, passing the limit was not always enough
A number is an active result; - = inactive; . = not tested or not shown.

SMILES	procasp7 counter	IDE cell inh	IDE act	proCasp3 act	PHOSPHO1 block	UBC13 polyUb
O=C(CSc1nnc2c(n1)[nH]c1ccccc12)Nc1ccc2c(c1)OCO2	-	-	-	-	78.5	-
CC(C)CC(=O)n1sc(NC(=O)c2ccccc2)nc1=O	-	-	-	-	-	-
CC(=O)Nc1ccc(NC(=O)C(C)OC(=O)C2(c3ccccc3F)CCCC2)cc1 (stereo unspecified)	-	-	-	-	.	-
O=C(CSc1ncn(-c2ccccc2)n1)Nc1ccc2c(c1)OCO2	-	-	-	-	81.5	-
Cc1nnc(NC(=O)c2c(-c3ccccc3Cl)noc2C)s1	-	-	-	-	60	-
CC1(C)Oc2ccc3ccc(=O)oc3c2-c2cnoc21	-	-	-	-	95	-
CCC(C)OC(=O)C1=C(C)NC2=C(C(=O)C(C(=O)OC)C(C)C2)C1c1ccc(N(C)C)cc1 (stereo unspecified)	-	-	17.4	-	-	-
O=C(NNC(=S)NC(=O)c1ccco1)c1ccc(NC(=O)c2ccccc2)cc1	-	-	-	-	71.0	-
Cc1cc(C(=O)O)c(CSCc2cc(C(=O)O)oc2C)o1	-	-	-	-	76.1	-
CCN(CC)c1ccc(NC(=O)c2cccc(C)c2)cc1S(=O)(=O)Nc1ccccc1OC	-	-	-	-	-	-
Cc1cc(=S)[nH]c2c(C)cccc12	-	-	-	-	97.5	-
COc1ccccc1N1CCN(S(=O)(=O)CCNC(=O)CC2CCCCC2)CC1	-	-	-	-	.	-
CCNCc1ccccc1OCc1ccccc1	-	-	-	-	68.6	-
Cc1ccc(S(=O)(=O)N2CC(O)C[C@H]2C(=O)OCC(=O)N2CCN(c3ccc(F)cc3)CC2)cc1C (stereo partly specified)	.	.	-	.	.	.
CSCC[C@H](NC(=O)OC(C)(C)C)c1nnc(SCc2cccc(F)c2)o1	-	-	-	-	73.8	-
O=C(NCCN1CCOCC1)/C(=C/c1ccc(Cl)cc1)NC(=O)c1ccccc1	-	-	-	-	-	-
CCOc1ccc(OCCC(=O)OCC(=O)NCc2ccccc2)cc1	-	-	-	-	-	-
CSc1sc2ccccc2[n+]1CCCS(=O)(=O)[O-]	-	-	-	-	89	-
CCOc1cc(/C=N/Nc2cc(C)nc(-n3nc(C)cc3C)n2)ccc1O	-	-	22.1	-	-	-
Cc1cc(C)c2cc(C(c3nnnn3C3CCCC3)N3CCOCC3)c(=O)[nH]c2c1 (stereo unspecified)	-	-	-	-	103	-
CCc1cc(C(=O)NNC(=S)Nc2cccc(C)c2)cs1	-	-	-	-	-	-
Cn1c(-c2sc3cc(C(F)(F)F)cnc3c2-c2ccccn2)n[nH]c1=S	-	-	.	-	-	-
Cc1ccccc1S(=O)(=O)Cc1ccc(C(=O)N2CC(C)CC(C)C2)o1 (stereo unspecified)	-	-	-	-	-	-
Cc1ccccc1-n1c(SCC(=O)N(C)C2CCS(=O)(=O)C2)nnc1-c1ccncc1 (stereo unspecified)	-	-	-	-	-	-
CC(C)C(=O)N1CCN(c2ccccc2NC(=O)c2ccco2)CC1	-	-	-	-	-	-
SMILES	procasp7 counter	IDE cell inh	IDE act	proCasp3 act	PHOSPHO1 block	UBC13 polyUb
Cc1ccc(C2CC2c2n[nH]c(=S)n2-c2ccc(C)cc2)cc1 (stereo unspecified)	-	-	-	-	89.7	-
COC(=O)C1=NN(c2ccc(C)cc2)C2(S1)SC(C(C)=O)=C(C)N2c1ccccc1 (stereo unspecified)	-	-	-	-	63.7	-
CCc1ccc(C(=O)CSc2n[nH]c(C)n2)cc1	-	-	-	-	102	-
Cc1cc(C)cc(C(=O)OCC(=O)NCc2ccco2)c1	-	-	-	-	.	-
Cn1ncc(Cl)c1C(=O)N1CCN(c2ncccn2)CC1	-	-	-	-	62.6	-
COCCCNc1ncnc2c1[nH]c1ccccc12	.	.	.	.	-	.
Cc1ccc(/C=N/Nc2cccc3cccnc23)c(O)c1	-	-	-	-	98	-
O=C(COC(=O)Cc1ccsc1)Nc1cccc(F)c1	-	-	-	-	.	-
CSc1nnc(NC(=O)CCc2ccccc2)s1	-	-	-	-	82.4	-
COCCn1c(-c2ccc(OC)cc2)c(-c2ccc(OC)cc2)oc1=O	-	-	-	-	-	-
O=C(COc1ccc(Cl)cc1Br)Nc1cccc(S(=O)(=O)N2CCCC2)c1	-	-	-	-	.	-
Cc1ccc2sc(N(CCCN(C)C)C(=O)c3ccc(Br)s3)nc2c1C	-	-	17.9	-	-	-
CCOC(=O)c1sc(NC(=O)CSc2nc(C)cc(C)n2)c(C#N)c1C	-	-	-	-	-	-
c1ccc(-c2nc(Sc3ncnc4c3cnn4-c3ccccc3)n[nH]2)cc1	-	-	.	-	87	-
COc1ccc(CN2C[C@H](Cc3ccccc3)[C@@H](CC(=O)Nc3ccccc3)C2=O)cc1	-	-	-	-	-	-
Cc1cc(/C([O-])=C(/C(=S)Nc2ccc(F)cc2)[n+]2ccccc2)c(C)n1-c1ccc(F)cc1	-	-	-	-	96	-
Cn1c(-c2sc3cc(C(F)(F)F)cnc3c2-c2cccnc2)n[nH]c1=S	-	-	-	-	92.0	-
CCOCCCNCc1ccc(OCC(=O)N2CCOCC2)c(OC)c1	-	-	-	-	60	-
CCOc1ccc(N(CC(=O)Nc2ccccc2)S(C)(=O)=O)cc1	-	-	-	-	80	-
Cc1ccc2nc(C)cc(C(=O)OCC(=O)Nc3cccnc3Cl)c2c1	-	-	-	-	61	-
Fc1ccc2[nH]c3c(N4CCN(C5CCCCC5)CC4)ncnc3c2c1	-	20	.	-	-	-
Cn1c(-c2c(N)n(CCCc3ccccc3)c3nc4ccccc4nc23)nc2ccccc21	.	.	-	.	-	.
Cc1ccc(S(=O)(=O)NCc2ccccc2)cc1C(=O)N1CCN(S(=O)(=O)c2ccccc2)CC1	.	.	-	.	.	-
CC(=O)OCC1O[C@@H](O[C@@H]2C[C@H]3C(C)(C)[C@H](OC(C)=O)CC[C@]3(C)[C@H]3CC[C@]45C[C@]4(CC[C@H]5[C@@H](C)C[C@@H](O)[C@H](O)C(C)(C)O)[C@@]32C)[C@H](O)[C@@H](O)[C@@H]1O (stereo partly specified)	-	-	.	-	-	93
O=C1CSC2(N1)C1CC3CC(C1)CC2C3 (stereo unspecified)	-	-	-	-	-	-
SMILES	procasp7 counter	IDE cell inh	IDE act	proCasp3 act	PHOSPHO1 block	UBC13 polyUb
Cc1noc(C)c1NC(=O)Nc1ccc2c(c1)C(=O)N([C@H](C)CO)C[C@H](C)[C@@H](CN(C)S(=O)(=O)c1ccccc1)O2	-	-	-	-	.	-
O=C(CSc1ncn(-c2ccccc2)n1)Nc1ccc2c(c1)OCCO2	-	-	-	-	62.1	-
Cc1cc(C)c(C)c(C(=O)CSc2nnc(-c3ccc4[nH]c(C)c(C)c4c3)o2)c1C	-	-	-	-	61.1	-
CC(=O)Nc1ccc(C(=O)NCC2(N3CCCCC3)CCCCC2)cc1	-	-	-	-	-	-
O=C(NC1CCCCC1)C(c1cccnc1)N(C(=O)c1csnn1)c1ccccc1 (stereo unspecified)	-	-	-	-	-	-
CC(=O)Oc1ccc(C23c4ccccc4C2(OC(C)=O)c2cc(OC(C)=O)ccc23)cc1 (stereo unspecified)	.	.	-	.	.	.
CCOC(=O)/C(C#N)=C\c1ccc(CC)s1	-	-	-	-	-	-
